Test results: ChEMBL document CHEMBL1123716, “Synthesis and tumor uptake of 5-halo-1-(2'-fluoro-2'-deoxy-beta-D-ribofuranosyl)[2-14C]uracils” (J Med Chem, 1987)

How the values were obtained:
Conditions in all cases: in vivo
Mus musculus [1] = experiment: Tissue distribution in BDF1 female mice bearing an implanted lewis lung tumor after intravenous injection in skin at 24 h.; type: ADME, organism-based, Skin of body
Procedure, shortened: (§1)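 Female BDF₁ mice (18–20 g) carrying transplanted Lewis lung tumor received 23–193 kBq of the [2-¹⁴C]-labeled nucleoside in normal saline via tail vein. The compound was stored as a dry film and reconstituted just before use. Animals were killed at set times, and tissue ¹⁴C was measured by combustion and liquid scintillation. Values are mean ± SD % injected dose per gram of wet tissue, n = 6.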

Mus musculus [2] = experiment: Tissue distribution in BDF1 female mice bearing an implanted lewis lung tumor after intravenous injection in skin at 8 h.; type: ADME, organism-based, Skin of body; procedure, shortened: as §1
Mus musculus [3] = experiment: Tissue distribution in BDF1 female mice bearing an implanted lewis lung tumor after intravenous injection in muscle at 2 h.; type: ADME, organism-based; procedure, shortened: as §1
Mus musculus [4] = experiment: Tissue distribution in BDF1 female mice bearing an implanted lewis lung tumor after intravenous injection in stomach at 8 h.; type: ADME, organism-based
Procedure, shortened: (§2)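 Female BDF1 mice (18–20 g) carrying a transplanted Lewis lung tumor were given 23–193 kBq of the [2-14C]-labelled nucleoside in normal saline by tail vein. Animals were killed at set times. Tissue 14C was counted by liquid scintillation, after combustion or directly. Values are percent of injected dose per gram wet tissue, as mean ± standard deviation of six animals.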

Mus musculus [5] = experiment: Tissue distribution in BDF1 female mice bearing an implanted lewis lung tumor after intravenous injection in muscle at 1 h.; type: ADME, organism-based; procedure, shortened: as §1
Mus musculus [6] = experiment: Tissue distribution in BDF1 female mice bearing an implanted lewis lung tumor after intravenous injection in skin at 0.5 h.; type: ADME, organism-based, Skin of body; procedure, shortened: as §1
Mus musculus [7] = experiment: Tissue distribution in BDF1 female mice bearing an implanted lewis lung tumor after intravenous injection in lung at 4 h; type: ADME, organism-based; procedure, shortened: as §1
Mus musculus [8] = experiment: Tissue distribution in BDF1 female mice bearing an implanted lewis lung tumor after intravenous injection in stomach at 24 h.; type: ADME, organism-based; procedure, shortened: as §1
Mus musculus [9] = experiment: Tissue distribution in BDF1 female mice bearing an implanted lewis lung tumor after intravenous injection in spleen at 24 h.; type: ADME, organism-based; procedure, shortened: as §1
Mus musculus [10] = experiment: Tissue distribution in BDF1 female mice bearing an implanted lewis lung tumor after intravenous injection in skin at 1 h.; type: ADME, organism-based, Skin of body; procedure, shortened: as §1
Mus musculus [11] = experiment: Tissue distribution in BDF1 female mice bearing an implanted lewis lung tumor after intravenous injection in kidney at 24 h.; type: ADME, organism-based; procedure, shortened: as §1
Mus musculus [12] = experiment: Tissue distribution in BDF1 female mice bearing an implanted lewis lung tumor after intravenous injection in bone at 2 h.; type: ADME, organism-based
Procedure, shortened: (§3)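 Female BDF1 mice (18–20 g) with implanted Lewis lung tumor received the 2-14C compound by tail vein, 23–193 kBq in normal saline, reconstituted from a dry film just before use. Animals were killed at set times and tissues taken for 14C counting by combustion and liquid scintillation. Values are percent injected dose per gram wet tissue, mean ± standard deviation, six animals.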

Mus musculus [13] = experiment: Tissue distribution in BDF1 female mice bearing an implanted lewis lung tumor after intravenous injection in stomach at 2 h.; type: ADME, organism-based; procedure, shortened: as §1
Mus musculus [14] = experiment: Tissue distribution in BDF1 female mice bearing an implanted lewis lung tumor after intravenous injection in lung at 24 h.; type: ADME, organism-based; procedure, shortened: as §1
Mus musculus [15] = experiment: Tissue distribution in BDF1 female mice bearing an implanted lewis lung tumor after intravenous injection in lung at 0.5 h.; type: ADME, organism-based; procedure, shortened: as §1
Mus musculus [16] = experiment: Tissue distribution in BDF1 female mice bearing an implanted lewis lung tumor after intravenous injection in liver at 24 h.; type: ADME, organism-based; procedure, shortened: as §1
Mus musculus [17] = experiment: Tissue distribution in BDF1 female mice bearing an implanted lewis lung tumor after intravenous injection in blood at 1 h.; type: ADME, organism-based; procedure, shortened: as §3
Mus musculus [18] = experiment: Tissue distribution in BDF1 female mice bearing an implanted lewis lung tumor after intravenous injection in bone at 4 h.; type: ADME, organism-based; procedure, shortened: as §3
Mus musculus [19] = experiment: Tissue distribution in BDF1 female mice bearing an implanted lewis lung tumor after intravenous injection in blood at 2 h.; type: ADME, organism-based; procedure, shortened: as §3
Mus musculus [20] = experiment: Tissue distribution in BDF1 female mice bearing an implanted lewis lung tumor after intravenous injection in muscle at 0.5 h.; type: ADME, organism-based; procedure, shortened: as §1
Mus musculus [21] = experiment: Tissue distribution in BDF1 female mice bearing an implanted lewis lung tumor after intravenous injection in tumor at 2 h.; type: ADME, organism-based; procedure, shortened: as §2
Mus musculus [22] = experiment: Tissue distribution in BDF1 female mice bearing an implanted lewis lung tumor after intravenous injection in tumor at 0.5 h.; type: ADME, organism-based; procedure, shortened: as §2
Mus musculus [23] = experiment: Tissue distribution in BDF1 female mice bearing an implanted lewis lung tumor after intravenous injection in git(Section of intestine) at 0.25 h.; type: ADME, organism-based; procedure, shortened: as §3
Mus musculus [24] = experiment: Tissue distribution in BDF1 female mice bearing an implanted lewis lung tumor after intravenous injection in lung at 0.25 h.; type: ADME, organism-based; procedure, shortened: as §1
Mus musculus [25] = experiment: Tissue distribution in BDF1 female mice bearing an implanted lewis lung tumor after intravenous injection in liver at 4 h.; type: ADME, organism-based; procedure, shortened: as §1
Mus musculus [26] = experiment: Tissue distribution in BDF1 female mice bearing an implanted lewis lung tumor after intravenous injection in skin at 4 h.; type: ADME, organism-based, Skin of body; procedure, shortened: as §1
Mus musculus [27] = experiment: Tissue distribution in BDF1 female mice bearing an implanted lewis lung tumor after intravenous injection in liver at 8 h.; type: ADME, organism-based; procedure, shortened: as §1
Mus musculus [28] = experiment: Tissue distribution in BDF1 female mice bearing an implanted lewis lung tumor after intravenous injection in heart at 8 h.; type: ADME, organism-based; procedure, shortened: as §3
Mus musculus [29] = experiment: Tissue distribution in BDF1 female mice bearing an implanted lewis lung tumor after intravenous injection in tumor at 24 h.; type: ADME, organism-based; procedure, shortened: as §2
Mus musculus [30] = experiment: Tissue distribution in BDF1 female mice bearing an implanted lewis lung tumor after intravenous injection in heart at 0.5 h.; type: ADME, organism-based; procedure, shortened: as §3
Mus musculus [31] = experiment: Tissue distribution in BDF1 female mice bearing an implanted lewis lung tumor after intravenous injection in heart at 1 h.; type: ADME, organism-based; procedure, shortened: as §3
Mus musculus [32] = experiment: Tissue distribution in BDF1 female mice bearing an implanted lewis lung tumor after intravenous injection in liver at 1 h.; type: ADME, organism-based; procedure, shortened: as §1
Mus musculus [33] = experiment: Tissue distribution in BDF1 female mice bearing an implanted lewis lung tumor after intravenous injection in kidney at 8 h.; type: ADME, organism-based; procedure, shortened: as §1
Mus musculus [34] = experiment: Tissue distribution in BDF1 female mice bearing an implanted lewis lung tumor after intravenous injection in blood at 0.25 h; type: ADME, organism-based; procedure, shortened: as §3
Mus musculus [35] = experiment: Tissue distribution in BDF1 female mice bearing an implanted lewis lung tumor after intravenous injection in spleen at 2 h.; type: ADME, organism-based; procedure, shortened: as §1
Mus musculus [36] = experiment: Tissue distribution in BDF1 female mice bearing an implanted lewis lung tumor after intravenous injection in bone at 24 h.; type: ADME, organism-based; procedure, shortened: as §3
Mus musculus [37] = experiment: Tissue distribution in BDF1 female mice bearing an implanted lewis lung tumor after intravenous injection in tumor at 8 h.; type: ADME, organism-based; procedure, shortened: as §2
Mus musculus [38] = experiment: Tissue distribution in BDF1 female mice bearing an implanted lewis lung tumor after intravenous injection in blood at 24 h.; type: ADME, organism-based; procedure, shortened: as §3
Mus musculus [39] = experiment: Tissue distribution in BDF1 female mice bearing an implanted lewis lung tumor after intravenous injection in kidney at 2 h.; type: ADME, organism-based; procedure, shortened: as §3
Mus musculus [40] = experiment: Tissue distribution in BDF1 female mice bearing an implanted lewis lung tumor after intravenous injection in spleen at 8 h.; type: ADME, organism-based; procedure, shortened: as §1
Mus musculus [41] = experiment: Tissue distribution in BDF1 female mice bearing an implanted lewis lung tumor after intravenous injection in stomach at 1 h.; type: ADME, organism-based; procedure, shortened: as §1
Mus musculus [42] = experiment: Tissue distribution in BDF1 female mice bearing an implanted lewis lung tumor after intravenous injection in heart at 0.25 h.; type: ADME, organism-based; procedure, shortened: as §3
Mus musculus [43] = experiment: Tissue distribution in BDF1 female mice bearing an implanted lewis lung tumor after intravenous injection in blood at 0.5 h.; type: ADME, organism-based; procedure, shortened: as §3
Mus musculus [44] = experiment: Tissue distribution in BDF1 female mice bearing an implanted lewis lung tumor after intravenous injection in git(Section of intestine) at 2 h.; type: ADME, organism-based; procedure, shortened: as §3
Mus musculus [45] = experiment: Tissue distribution in BDF1 female mice bearing an implanted lewis lung tumor after intravenous injection in lung at 2 h.; type: ADME, organism-based; procedure, shortened: as §1

- Tissue distribution (Mus musculus [1]): 0.004
- Tissue distribution (Mus musculus [2]): 0.01
- Tissue distribution (Mus musculus [3]): 0.06
- Tissue distribution (Mus musculus [4]): 0.01
- Tissue distribution (Mus musculus [5]): 0.37
- Tissue distribution (Mus musculus [6]): 1.18
- Tissue distribution (Mus musculus [7]): 0.02
- Tissue distribution (Mus musculus [8]): 0.005
- Tissue distribution (Mus musculus [9]): 0.03
- Tissue distribution (Mus musculus [10]): 0.43
- Tissue distribution (Mus musculus [11]): 0.01
- Tissue distribution (Mus musculus [12]): 0.11
- Tissue distribution (Mus musculus [13]): 0.07
- Tissue distribution (Mus musculus [14]): 0.005
- Tissue distribution (Mus musculus [15]): 1.43
- Tissue distribution (Mus musculus [16]): 0.005
- Tissue distribution (Mus musculus [17]): 0.54
- Tissue distribution (Mus musculus [18]): 0.07
- Tissue distribution (Mus musculus [19]): 0.06
- Tissue distribution (Mus musculus [20]): 1.06
- Tissue distribution (Mus musculus [21]): 0.49
- Tissue distribution (Mus musculus [22]): 3.88
- Tissue distribution (Mus musculus [23]): 3.35
- Tissue distribution (Mus musculus [24]): 3.37
- Tissue distribution (Mus musculus [25]): 0.02
- Tissue distribution (Mus musculus [26]): 0.11
- Tissue distribution (Mus musculus [27]): 0.01
- Tissue distribution (Mus musculus [28]): 0.009
- Tissue distribution (Mus musculus [29]): 0.02
- Tissue distribution (Mus musculus [30]): 1.71
- Tissue distribution (Mus musculus [31]): 0.58
- Tissue distribution (Mus musculus [32]): 0.53
- Tissue distribution (Mus musculus [33]): 0.02
- Tissue distribution (Mus musculus [34]): 3.49
- Tissue distribution (Mus musculus [35]): 0.29
- Tissue distribution (Mus musculus [36]): 0.02
- Tissue distribution (Mus musculus [37]): 0.05
- Tissue distribution (Mus musculus [38]): 0.01
- Tissue distribution (Mus musculus [39]): 0.84
- Tissue distribution (Mus musculus [40]): 0.09
- Tissue distribution (Mus musculus [41]): 0.38
- Tissue distribution (Mus musculus [42]): 3.8
- Tissue distribution (Mus musculus [43]): 1.59
- Tissue distribution (Mus musculus [44]): 0.11
- Tissue distribution (Mus musculus [45]): 0.07
SMILES: O=c1[nH]c(=O)n([C@H]2O[C@@H](CO)[C@H](O)[C@H]2F)cc1F
